IC50, Activity and Ki data for 45 compounds are collected here from ChEMBL document CHEMBL1157861, “Phosphaisocoumarins as a new class of potent inhibitors for pancreatic cholesterol esterase” (Eur J Med Chem, 2010).

Structures are written as SMILES. Activity calls are given as the source filed them. The rule behind the calls is not given here.

Tested on in one assay: not listed separately
Description: Inhibition of pig pancreatic cholesterol esterase assessed as p-nitrophenylbutyrate hydrolysis at 100 uM after 1 min. The arrangement: species or system Sus scrofa. The procedure, abridged:
(§1)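 Porcine pancreatic CEase (0.0125 mU) is pre-incubated for 1 min with varied inhibitor concentrations in 0.1 M sodium phosphate, pH 7.04, with 0.1 M NaCl. PNPB (0.1 mM) is then added and hydrolysis is followed by A405 for 1 min. Compounds are also checked at one fixed top concentration. Each concentration is run in triplicate and averaged.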
For orientation: IC50 means the point on the concentration scale where inhibition reaches its midpoint. Regarding `CCCCC1=C(Br)c2ccc(Cl)cc2P(=O)(OCC)O1` (centres undefined), the concentration for half-maximal inhibition (IC50) entry is given as “Not Active”.

In the case of `CCCCC1=C(Cl)c2ccccc2P(=O)(OCC)O1` (centres undefined), the IC50 result was “Not Active”.

As to `CCCCC1=C(I)c2ccccc2P(=O)(OCC)O1` (centres undefined), the 50% inhibitory concentration (IC50) entry is given as “Not Active”.

As to `CCOP1(=O)OC(C2CC2)=C(Br)c2ccc(OC)cc21` (centres undefined), the IC50 entry is “Not Active”.

Consider `CCOP1(=O)OC(C2CC2)=C(Br)c2ccc(Cl)cc21` (centres undefined), for which the IC50 result was “Not Active”.

Take `CCOP1(=O)OC(C2CC2)=C(I)c2ccc(Cl)cc21` (centres undefined): the IC50 result is “Not Active”.

`CCCCC1=C(Br)c2ccccc2P(=O)(OCC)O1` (centres undefined): the IC50 entry is listed as “Not Active”.

As to `CCOP1(=O)OC(C2CC2)=Cc2ccc(Cl)cc21` (centres undefined), the IC50 entry is listed as “Not Active”.

Turning to `CCCCC1=C(Cl)c2ccc(Cl)cc2P(=O)(OCC)O1` (centres undefined), the half-maximal inhibitory concentration (IC50) entry was “Not Active”.

On to `CCCCC1=Cc2ccccc2P(=O)(OCC)O1` (centres undefined), for which the IC50 result is “Not Active”.

For another assay, the species on record is Sus scrofa. Description: Reversible inhibition of pig pancreatic cholesterol after 6 hrs absence of p-nitrophenylbutyrate. The method in brief:
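CEase and excess inhibitor are incubated without substrate in sodium phosphate buffer, pH 7.04, with 5% acetonitrile by volume, at 25 °C for up to 6 h. Samples are checked periodically by TLC.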
As for `CCOP1(=O)OC(c2ccc(CC)cc2)=C(I)c2ccc(Cl)cc21` (centres undefined), the outcome was inactive.

As for `CCOP1(=O)OC(c2ccccc2)=C(C#Cc2ccccc2)c2ccccc21` (centres undefined), the result was inactive.

Turning to `O=P1(O)OC(c2ccccc2)=C(Cl)c2ccccc21`, the outcome was inactive.

The species entered for a further assay is Sus scrofa. Description: Reversible inhibition of pig pancreatic cholesterol esterase assessed as p-nitrophenylbutyrate hydrolysis after 1 min.
For `CCOP1(=O)OC(c2ccc(CC)cc2)=C(I)c2ccc(Cl)cc21` (centres undefined), the result was Active.

On to `CCOP1(=O)OC(c2ccccc2)=C(C#Cc2ccccc2)c2ccccc21` (centres undefined), for which the result was Active.

`O=P1(O)OC(c2ccccc2)=C(Cl)c2ccccc21`: the outcome was Active.

Molecular target in a further assay: not listed separately
Description: Competitive inhibition of pig pancreatic cholesterol esterase assessed as p-nitrophenylbutyrate hydrolysis after 1 min by Lineweaver-Burke plot analysis. Set-up: species or system Sus scrofa. The procedure, abridged: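 For kinetics, CEase (0.0125 mU) is pre-incubated 1 min with inhibitor in sodium phosphate buffer. PNPB is then added at 0.07–0.3 mM and the A405 change is followed for 1 min at each substrate level. Mechanism is assigned from the rate data across substrate and inhibitor concentrations.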
A word on the Ki: it is the dissociation constant of the complex between target and ligand, obtained from inhibition or displacement. As for `CCOP1(=O)OC(c2ccc(CC)cc2)=C(I)c2ccc(Cl)cc21` (centres undefined), the Ki worked out at 4.2 µM.

With `CCOP1(=O)OC(c2ccccc2)=C(C#Cc2ccccc2)c2ccccc21` (centres undefined), the Ki stood at 1.9 µM.

In the case of `O=P1(O)OC(c2ccccc2)=C(Cl)c2ccccc21`, the Ki was determined as 1.4 µM.

Molecular target in another assay: not listed separately
Description: Inhibition of pig pancreatic cholesterol esterase assessed as p-nitrophenylbutyrate hydrolysis after 1 min. The arrangement: species or system Sus scrofa. The procedure, abridged: as §1
As for `CCOP1(=O)OC(c2ccc(CC)cc2)=C(I)c2ccc(Cl)cc21` (centres undefined), the IC50 came to 4.8 µM.

In the case of `CCOP1(=O)OC(c2ccc(CC)cc2)=C(Cl)c2ccc(Cl)cc21` (centres undefined), the IC50 came out at 8.9 µM.

Turning to `CCCCC1=Cc2ccc(Cl)cc2P(=O)(OCC)O1` (centres undefined), the IC50 turned out to be 43.1 µM.

Turning to `CCOP1(=O)OC(c2ccc([N+](=O)[O-])cc2)=Cc2ccc(Cl)cc21` (centres undefined), the IC50 is > 100 µM.

As for `CCOP1(=O)OC(c2ccc(OC)cc2)=C(Br)c2ccc(Cl)cc21` (centres undefined), the IC50 is 47.9 µM.

Take `CCOP1(=O)OC(C2CC2)=C(Cl)c2ccc(OC)cc21` (centres undefined): the IC50 is > 150 µM.

Take `CCOP1(=O)OC(c2ccc(CC)cc2)=C(CC(=O)c2ccccc2)c2ccc(Cl)cc21` (centres undefined): the IC50 stood at 5.1 µM.

Consider `CCOP1(=O)OC(c2ccccc2)=Cc2ccc(OC)cc21` (centres undefined), for which the IC50 stood at 77.4 µM.

As to `CCc1ccc(C2=Cc3ccc(Cl)cc3P(=O)(O)O2)cc1`, the IC50 worked out at 58.4 µM.

Take `O=P1(O)OC(c2ccccc2)=C(Br)c2ccccc21`: the IC50 was found to be 14.1 µM.

Take `CCOP1(=O)OC(c2ccccc2)=C(Br)c2ccc(OC)cc21` (centres undefined): the IC50 came to 34.4 µM.

With `O=P1(O)OC(c2ccccc2)=Cc2ccccc21`, the IC50 came to 96.3 µM.

Take `O=P1(O)OC(c2ccccc2)=C(Cl)c2ccc(Cl)cc21`: the IC50 is 14.6 µM.

`CCOP1(=O)OC(c2ccccc2)=C(Br)c2ccc(Cl)cc21` (centres undefined): the IC50 is 51.2 µM.

Regarding `COc1ccc2c(c1)P(=O)(O)OC(c1ccccc1)=C2Br`, the IC50 came out at 57.4 µM.

Turning to `CCOP1(=O)OC(c2ccc(CC)cc2)=Cc2ccc(Cl)cc21` (centres undefined), the IC50 stood at 40.3 µM.

Turning to `CCOP1(=O)OC(c2ccc(OC)cc2)=C(I)c2ccc(Cl)cc21` (centres undefined), the IC50 turned out to be 26.2 µM.

Regarding `CCOP1(=O)OC(c2ccccc2)=C(Cl)c2ccc(Cl)cc21` (centres undefined), the IC50 was 34.8 µM.

As to `CCOP1(=O)OC(c2ccccc2)=C(I)c2ccccc21` (centres undefined), the IC50 was 30.3 µM.

Turning to `CCCCC1=Cc2ccccc2P(=O)(O)O1`, the IC50 stood at 62.6 µM.

Turning to `CCOP1(=O)OC(c2ccccc2)=C(C#Cc2ccccc2)c2ccccc21` (centres undefined), the IC50 turned out to be 2.3 µM.

For the compound `O=P1(O)OC(c2ccccc2)=Cc2ccc(Cl)cc21`, the IC50 was found to be 38.7 µM.

With `CCOP1(=O)OC(c2ccccc2)=C(Br)c2ccccc21` (centres undefined), the IC50 was 18.9 µM.

Regarding `CCOP1(=O)OC(c2ccccc2)=Cc2ccc(Cl)cc21` (centres undefined), the IC50 is 56.9 µM.

`CCOP1(=O)OC(c2ccccc2)=C(I)c2ccc(Cl)cc21` (centres undefined): the IC50 stood at 47.9 µM.

On to `CCOP1(=O)OC(CO)=Cc2ccc(OC)cc21` (centres undefined), for which the IC50 is 79.4 µM.

With `O=P1(O)OC(c2ccccc2)=C(Cl)c2ccccc21`, the IC50 amounted to 1.9 µM.

Regarding `CCOP1(=O)OC(c2ccccc2)=C(I)c2ccc(OC)cc21` (centres undefined), the IC50 turned out to be 54.5 µM.

On to `CCOP1(=O)OC(c2ccc(CC)cc2)=C(C#Cc2ccccc2)c2ccc(Cl)cc21` (centres undefined), for which the half-maximal inhibitory concentration (IC50) is 8.5 µM.

Regarding `CCOP1(=O)OC(c2ccc(CC)cc2)=C(Br)c2ccc(Cl)cc21` (centres undefined), the half-inhibitory concentration (IC50) amounted to 6.4 µM.

In the case of `CCOP1(=O)OC(C2CC2)=C(Cl)c2ccc(Cl)cc21` (centres undefined), the IC50 was > 100 µM.

For `COc1ccc2c(c1)P(=O)(O)OC(c1ccccc1)=C2`, the IC50 is 102 µM.

As for `CCOP1(=O)OC(c2ccccc2)=C(Cl)c2ccccc21` (centres undefined), the IC50 amounted to 12.7 µM.

Turning to `CCOP1(=O)OC(c2ccccc2)=C(Cl)c2ccc(OC)cc21` (centres undefined), the IC50 was 89.6 µM.

As for `CCOP1(=O)OC(c2ccccc2)=Cc2ccccc21` (centres undefined), the IC50 came out at 63.6 µM.
